Reference: ChEMBL document CHEMBL1139516, “Optimization of amide-based inhibitors of soluble epoxide hydrolase with improved water solubility” (J Med Chem, 2005)
Values after ≈ are worked out from the molar mass of the structure shown.

How the values were obtained:
[1] = biological target: T1, Bifunctional epoxide hydrolase 2 (Mus musculus, UniProt P34914); assay: Inhibitory concentration against mouse soluble epoxide hydrolase (sEH) at 0.12 uM
T1 sequence (P34914 whole entry): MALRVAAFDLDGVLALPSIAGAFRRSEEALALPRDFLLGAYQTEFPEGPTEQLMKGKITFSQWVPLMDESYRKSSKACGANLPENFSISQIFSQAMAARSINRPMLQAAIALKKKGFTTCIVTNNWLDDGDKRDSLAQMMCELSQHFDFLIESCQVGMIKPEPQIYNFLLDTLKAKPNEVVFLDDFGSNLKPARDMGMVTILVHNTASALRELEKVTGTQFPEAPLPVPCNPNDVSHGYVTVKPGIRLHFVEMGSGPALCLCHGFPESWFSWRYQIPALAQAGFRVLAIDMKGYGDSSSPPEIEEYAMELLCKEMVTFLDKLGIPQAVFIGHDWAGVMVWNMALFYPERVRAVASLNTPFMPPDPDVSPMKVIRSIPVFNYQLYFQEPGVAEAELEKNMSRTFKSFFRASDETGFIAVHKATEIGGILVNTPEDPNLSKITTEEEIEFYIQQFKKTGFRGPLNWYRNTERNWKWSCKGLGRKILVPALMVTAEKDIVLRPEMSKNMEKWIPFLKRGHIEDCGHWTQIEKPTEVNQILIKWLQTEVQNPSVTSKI
In short: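 Recombinant murine enzyme, baculovirus-expressed, affinity-purified (≥97% pure). 0.12 μM enzyme preincubated with inhibitor 5 min at 30 °C in 0.1 M sodium phosphate pH 7.4 with 0.1 mg/mL BSA. Racemic 4-nitrophenyl-trans-2,3-epoxy-3-phenylpropyl carbonate added at 40 μM. 4-Nitrophenolate formation read at 405 nm over 1 min, 30 °C. Run in triplicate. IC50 regressed from ≥5 points, at least two on each side in the linear region.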

[2] = biological target: T2, Bifunctional epoxide hydrolase 2 (Homo sapiens, UniProt P34913); assay: Inhibitory concentration against human soluble epoxide hydrolase (sEH) at 0.24 uM
T2 sequence (P34913 whole entry): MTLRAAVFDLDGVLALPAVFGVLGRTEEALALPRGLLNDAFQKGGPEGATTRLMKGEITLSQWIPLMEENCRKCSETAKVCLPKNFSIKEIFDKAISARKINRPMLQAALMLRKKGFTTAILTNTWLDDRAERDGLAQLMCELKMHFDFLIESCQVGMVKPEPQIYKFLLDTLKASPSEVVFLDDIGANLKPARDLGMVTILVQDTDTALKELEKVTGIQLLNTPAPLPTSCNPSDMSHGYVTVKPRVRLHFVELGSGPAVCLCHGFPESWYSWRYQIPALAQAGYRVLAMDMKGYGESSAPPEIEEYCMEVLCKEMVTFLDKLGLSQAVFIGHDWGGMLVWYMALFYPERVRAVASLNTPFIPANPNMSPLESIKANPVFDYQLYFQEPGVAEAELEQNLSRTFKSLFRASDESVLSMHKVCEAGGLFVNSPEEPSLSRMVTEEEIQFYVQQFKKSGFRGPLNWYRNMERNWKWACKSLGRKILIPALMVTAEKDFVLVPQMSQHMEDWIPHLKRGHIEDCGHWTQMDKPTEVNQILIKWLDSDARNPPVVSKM

[3] = Partition coefficient (logP); type: physicochemical; conditions: octanol/water
In short: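 Calculated, not measured: Crippen's method estimate.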

[4] = Solubility in sodium phosphate buffer 0.1M, pH 7.4 at 25 +/-1.5 degree C; type: physicochemical; conditions: read-out: S
In short: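 Excess solid added to 0.1 M sodium phosphate pH 7.4 at 25 ± 1.5 °C. Suspension equilibrated by 1 h sonication, then 24 h shaking. Centrifuged 5 min at 200g. Absolute amount of dissolved compound then calculated.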

Structure (SMILES)	IC50 [1] [µM]	IC50 [2] [µM]	logP ([3]; read-out: logP)	solubility [4] [µg/mL]	logP [3]
O=C(CC1CCCCC1)Nc1ccccc1CO	> 100	> 100			
O=C(Nc1ccccc1CO)NC1CCCCC1	> 100	> 100			
CCCCCOC(=O)CCCOC(=O)Oc1cccc(Cl)c1	> 100	> 100			
CCCCCOC(=O)CCCNC(=O)C12CC3CC(CC(C3)C1)C2	2.8	9.4			
CCCCCCCCCCCC(=O)NC12CC3CC(CC(C3)C1)C2			5.52	0.42 (≈ 1.26 µM)	
COc1ccc(NC(=O)CC2CCCCC2)cc1		6.2			
CCCCCCCCCCNC(=O)CC12CC3CC(CC(C3)C1)C2			5.64	0.32 (≈ 0.959 µM)	
CCCCCOC(=O)CCCOC(=O)Cc1cccc(Cl)c1	> 100	> 100			
CCCCCOC(=O)CCCOC(=O)Nc1cccc(Cl)c1	17.4	25.2			
CCCCCOC(=O)CCCCC(=O)NC12CC3CC(CC(C3)C1)C2			3.53	15.1 (≈ 43.2 µM)	
CCCCCCC(O)CCCNC(=O)NC12CC3CC(CC(C3)C1)C2 (configuration not stated)	0.05	0.13			
O=C(Cc1ccccc1CO)NC1CCCCC1	> 100	> 100			
CCCCCOC(=O)CCCNC(=O)NC12CC3CC(CC(C3)C1)C2				1.44 (≈ 4.11 µM)	2.77
CCCCCOC(=O)CCCNC(=O)Oc1cccc(Cl)c1	> 100	> 100			
CCCCCOC(=O)CCCNC(=O)CC12CC3CC(CC(C3)C1)C2			3.66	17.4 (≈ 49.8 µM)	
CCCCCCCCCCNC(=O)NC12CC3CC(CC(C3)C1)C2		0.11	4.76	0.5 (≈ 1.49 µM)	
